Hits are enriched below; roughly 1.9% of the tested compounds scored in any of these assays.
MBD2 DNA inh – inhibitors of MBD2 binding to methylated DNA, primary screen, biochemical, TR-FRET, DNA-binding domain, human; Methyl-CpG-binding domain protein 2 (Homo sapiens), Q9UBB5; MBD2 binding to methylated oligonucleotide; inhibition, % at 4.4 µM; hit rate 0.31% among 370,000; AID 686964, 2013; in the data active = inhibition above about 13%
Tn7 DDE FP – inhibitors of Tn7 peptide binding to fibrin DD(E), primary screen, biochemical, fluorescence polarization, human fibrin, Tn7 probe; Fibrinogen beta chain (Homo sapiens), P02675; FP displacement of FITC-Tn7 peptide from fibrin DD(E); 0% = median of compound wells per plate; inhibition, % at 8.3 µM; hit rate 0.13% among 370,000; AID 720508, 2013;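 active = inhibition above the mean of compounds falling within the control limits plus 3 SD of them, cut at about 14% in these data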
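Test system: human clot-derived fibrin DD(E) complex / Quantity: 2 µM final DD(E) protein / Incubation: 10 min plus 3 h, room temperature / Measured by: fluorescence polarization / Benchmarks: high control of 10 µM Aha-Tn7 peptide / Replicates: singlicate testing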
TDP2 inh – human TDP2 enzyme inhibitors, primary screen, biochemical, epi absorbance, recombinant enzyme | Tyrosyl-DNA phosphodiesterase 2 (Homo sapiens), O95551 | T5PNP hydrolysis, p-nitrophenol absorbance 415 nm | inhibition, % at 12.8 µM | hit rate 0.34% among 370,000;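 active = inhibition above the mean of all tested compounds plus 3 SD, set per campaign, cut at about 25% in these data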
Target sequence (O95551 whole entry, looked up): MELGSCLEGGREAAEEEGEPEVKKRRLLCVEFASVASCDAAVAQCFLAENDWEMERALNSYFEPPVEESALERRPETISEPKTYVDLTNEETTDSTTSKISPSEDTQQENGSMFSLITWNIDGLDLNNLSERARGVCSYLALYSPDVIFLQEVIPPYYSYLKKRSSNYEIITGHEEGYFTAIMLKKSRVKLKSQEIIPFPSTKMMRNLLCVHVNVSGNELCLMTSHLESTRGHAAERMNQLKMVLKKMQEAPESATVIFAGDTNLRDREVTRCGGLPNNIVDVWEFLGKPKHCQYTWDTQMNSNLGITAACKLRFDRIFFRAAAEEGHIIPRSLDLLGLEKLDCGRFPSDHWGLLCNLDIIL
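Test system: human TDP2 enzyme; Input: 120 nM TDP2 per well; Buffer or medium: Mg2+-containing Tris-HCl buffer, pH 7.5; Reagent: 5 mM T5PNP; Dosing: 12.8 µM single point, 1% DMSO; Incubation: reaction 2 h, 37 °C; Detection: p-Nitrophenol epi absorbance; Read-out: % inhibition relative to enzyme-containing and enzyme-free wells; Replicates: single well per compound.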
UHRF1 MBD2 ctr – UHRF1 methylated DNA binding inhibitors, primary screen, counter-screen for MBD2 inhibitor project, biochemical, TR-FRET, human UHRF1, single concentration; UHRF1 binding to methylated oligo; inhibition, % at 4.4 µM; hit rate 0.75% among 370,000; in the data active = inhibition above about 21%;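 note: UHRF1 SRA domain binding a hemimethylated CpG hairpin DNA probe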
LEDGF integ inh – blockers of LEDGF/p75-dependent integrase strand transfer – biochemical, TR-FRET, high throughput, primary screen; AID 743269, 2014; inhibition, % at 3.7 µM; hit rate 0.64% among 370,000; TR-FRET IN-LEDGF/p75 DNA integration, Eu/Cy5; HIV-1 integrase (with human LEDGF/p75);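 active = inhibition above the screen-wide mean plus 3 SD, cut at about 13% in these data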;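 note: signal is the Cy5 over europium emission ratio at 671 and 618 nm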
Tn6 DDE FP – inhibitors of Tn6 peptide binding to fibrin DD(E), primary screen, biochemical, fluorescence polarization, human fibrin, Tn6 probe; Fibrinogen beta chain (Homo sapiens), P02675; Fibrin DD(E) TRITC-Tn6 fluorescence polarization displacement; inhibition, % at 8.3 µM; hit rate 0.21% among 370,000; AID 720509, 2013;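 active = inhibition above a per-campaign cutoff: mean of compounds within control limits plus 3 SD, cut at about 15% in these data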
DDE Tn6 FP ctr – counter-screen hit for Tn6 peptide-fibrin DD(E) binding disruption | TRITC-Tn6 fluorescence polarization displacement; 0% = median of compound wells, not DMSO | inhibition, % at 8.3 µM | hit rate 2% among 680 | shares compounds with Tn6 DDE FP;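 active = inhibition above the mean of test compounds lying between the control limits plus 3 SD of those, cut at about 14% in these data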
DDE Tn6 confirm – inhibitors of Tn6 peptide binding to fibrin DD(E), confirmation, biochemical, fluorescence polarization, human fibrin, Tn6 probe | FP displacement of TRITC-Tn6 peptide from DD(E); 0% = per-plate median of test wells | AID 720631, 2013 | hit rate 10% among 680 | inhibition, % at 8.3 µM | shares compounds with Tn6 DDE FP;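 active = inhibition above the mean of compounds lying within the control limits plus 3 SD, cut at about 16% in these data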
Each line names hits and unclear results; the compound was inactive in the other large screens (follow-up assays come after a bar, where shown); ! = not confirmed by another sample.

Cc1ccc2nc(CN(C)C(=O)[C@H]3O[C@@H](n4cnc(C(N)=O)n4)[C@H](O)[C@@H]3O)[nH]c2c1	none
Cc1ccc(C2NC(=O)c3c(sc4c3CCN(C)C4)N2)o1 (centres undefined)	none
O=c1c2ccccc2nc(SCc2ccc(F)cc2Cl)n1CCCN1CCOCC1	none
CC(C)(O)C(=O)NNC(=S)Nc1cccc(C(F)(F)F)c1	Tn6 DDE FP 17 | DDE Tn6 FP ctr inactive | DDE Tn6 confirm inactive
CCCCC1CC(CSC(=N)N)OC1=O (centres undefined)	Tn6 DDE FP 18 | DDE Tn6 FP ctr inactive | DDE Tn6 confirm inactive
CCN(CC(=O)NCc1cccs1)C(=O)Cc1ccc(Cl)c(Cl)c1	none
Cc1ccc(-c2[nH]nc(N)c2N=Nc2cccc(Cl)c2C)cc1	Tn6 DDE FP 17 | DDE Tn6 FP ctr inactive | DDE Tn6 confirm inactive
COc1ccc(Cl)c(Cn2c(NCCCO)nc3c2c(=O)n(C)c(=O)n3C)c1	Tn6 DDE FP 17 | DDE Tn6 FP ctr inactive | DDE Tn6 confirm inactive
Cc1c(C(=O)NCc2ccc3c(c2)cc(C)n3C)cccc1[N+](=O)[O-]	Tn6 DDE FP 24 | DDE Tn6 FP ctr inactive | DDE Tn6 confirm inactive
COc1cc2c(cc1NC(=O)CSc1nnc(-c3cccc(Cl)c3)n1Cc1ccco1)oc1ccccc12	none
C=CCN1[C@@H](CC(C)C)COc2cccc(NCCCN3CCOCC3)c2S1(=O)=O	none
CCN1C(=O)CC(N2CCN(CC(=O)NC(C)C)CC2)C1=O (centres undefined)	Tn6 DDE FP 16 | DDE Tn6 FP ctr inactive | DDE Tn6 confirm inactive
CC1=NN(c2cc(Cl)c(S(=O)(=O)O)cc2Cl)C(=O)C1	none
COc1cccc(C(=O)N(CCN2CCOCC2)Cc2ccc(OC)c(OC)c2)c1	none
Nc1[nH]c(C(=O)c2ccc(Br)cc2)c(-c2ccccn2)c1C(=O)NCCc1c[nH]c2ccccc12	none
Cc1cc2cc(CNC(=O)Cc3ccc([N+](=O)[O-])cc3)ccc2n1C	Tn6 DDE FP 17 | DDE Tn6 FP ctr inactive | DDE Tn6 confirm inactive
C[C@H]1COc2cc(N3CCCC3)ccc2S(=O)(=O)N1	none
Cc1cc(Cl)c(OCCOCCN2CCC(C)CC2)c(Br)c1	none
COC(=O)c1ccc2c(c1)C(C)(C)C(/C=C/c1ccccc1O)=[N+]2C	Tn6 DDE FP 58.1 | DDE Tn6 FP ctr inactive | DDE Tn6 confirm inactive
COC(=O)c1ccc2c(c1)SC1=C(CCCC1=O)N2	Tn6 DDE FP 21.9 | DDE Tn6 FP ctr inactive | DDE Tn6 confirm 24.3
Cc1ccccc1NC(=O)c1ccccc1NC(=O)c1ccco1	Tn6 DDE FP 16.5 | DDE Tn6 FP ctr inactive | DDE Tn6 confirm inactive
O=C(NC(=S)Nc1ccccc1)c1cc(-c2ccccc2)nc2ccccc12	Tn6 DDE FP 20.7 | DDE Tn6 FP ctr inactive | DDE Tn6 confirm inactive
CC1(C(=O)NS(=O)(=O)c2cccs2)CCN1C(=O)CCc1ccc(Cl)cc1Cl (centres undefined)	Tn6 DDE FP 16.9 | DDE Tn6 FP ctr inactive | DDE Tn6 confirm inactive
C[n+]1cc2c3c(ccc2c2ccc4cc5c(cc4c21)OCO5)OCO3	Tn6 DDE FP 27.4 | DDE Tn6 FP ctr inactive | DDE Tn6 confirm 19.9
Cc1c(C(=O)c2no[n+]([O-])c2C(=O)c2cnn(C)c2C)cnn1C	Tn6 DDE FP 16 | DDE Tn6 FP ctr inactive | DDE Tn6 confirm inactive
Cc1ccc(-n2c(C)cc(C(=O)NS(=O)(=O)c3ccc(C)cc3)c2C)cc1	none
COC(=O)c1ccc(Cn2c(C)c(C(=O)NCc3cccc(C(F)(F)F)c3)sc2=O)o1	Tn6 DDE FP 17.3 | DDE Tn6 FP ctr inactive | DDE Tn6 confirm inactive
C[C@H]1COc2cc(Br)ccc2S(=O)(=O)N1Cc1cn(Cc2ccc(F)cc2)nn1	none
Cc1ccccc1C(C(=O)NCc1ccco1)N(CC1CCCO1)C(=O)Cn1nnc2ccccc21 (centres undefined)	Tn6 DDE FP 19.2 | DDE Tn6 FP ctr inactive | DDE Tn6 confirm inactive
CCOC(=O)[C@]12CCCCC/C=C\1N(CCc1ccc(Cl)cc1)C(=O)[C@H]2CC(=O)NCCCCc1ccccc1	none
COc1ccc(N2C(=O)c3n[nH]c(C(C)C)c3C2c2ccc(F)cc2)cc1 (centres undefined)	none
CC(=O)N1CCN(C(=O)c2cccc(S(=O)(=O)N3CCN(c4ccccc4)CC3)c2)CC1	none
O=[n+]1c2c(n([O-])c3cc(F)c(N4CCCC4)cc31)CCC2	Tn6 DDE FP 15.6 | DDE Tn6 FP ctr inactive | DDE Tn6 confirm 17.1
Cc1ccccc1C(OCC(O)CN1CCC(C(N)=O)CC1)c1ccccc1 (centres undefined)	none
CCC(c1nnnn1-c1ccc2c(c1)OCCO2)N1CCN(c2ncccc2C(F)(F)F)CC1 (centres undefined)	Tn6 DDE FP 15! | DDE Tn6 FP ctr inactive | DDE Tn6 confirm inactive
Cc1ccc(NC(=O)C(C)Sc2nnc(C)n2C)cc1 (centres undefined)	Tn6 DDE FP 15 | DDE Tn6 FP ctr inactive | DDE Tn6 confirm inactive
Cc1cc(NC(=O)Cc2c(C)[nH]c3ccccc23)ccc1Oc1cccnc1	none
CN1CCCCC(NC(=O)CCl)C1=O (centres undefined)	none
COc1cc(NC(=O)c2ccco2)c(OC)cc1NC(=O)CCC(=O)Nc1cc(C)ccc1C	none
CC1(C(=O)NS(=O)(=O)c2cccc(Cl)c2)CCN1C(=O)Cc1cc(F)ccc1F (centres undefined)	Tn6 DDE FP 16.1 | DDE Tn6 FP ctr inactive | DDE Tn6 confirm inactive
CC(C)CN1CN2CCc3ccccc3C2CS1(=O)=O (centres undefined)	none
O=C(Nc1ccc(F)cc1)OCc1cn(Cc2c(F)cccc2F)nn1	none
C[C@@H]1CN([C@@H](C)CO)C(=O)CCCn2cc(nn2)CO[C@H]1CN(C)C(=O)Nc1cccc(Oc2ccccn2)c1	none

Compound activity: PubChem, The Scripps Research Institute Molecular Screening Center
